Laboratory results from ChEMBL document CHEMBL2331091, “Synthesis and pharmacological evaluation of some novel 2-(5-hydroxy-5-trifluoromethyl-4,5-dihydropyrazol-1-yl)-4-(coumarin-3-yl)thiazoles” (2013).
≈ marks a conversion by molar mass, not a printed value. Calls of active or inactive are those of the source. The calls are words filed in the database; no cut-off is given here.

Assays:
Format in all cases: functional
Rattus norvegicus [1] = assay: Antiinflammatory activity in Wistar albino rat assessed as inhibition of carrageenan-induced paw edema at 50 mg/kg, po administered 30 mins prior to carrageenan challenge measured after 4 hrs by plethysmometer analysis
Summary of the method: (§1)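 Male Wistar albino rats, 200-250 g, five per group, fasted from 12 h before and during the test. Compounds were given orally at 50 mg/kg 30 min before sub-plantar injection of 0.1 ml 1% carrageenan in 0.9% saline into the left hind paw. Tween 80 vehicle controls. Paw volume was read by plethysmometer up to the tibiotarsal mark at 0-4 h. Results are mean ± SEM and % inhibition, ANOVA and Dunnett's test.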

Rattus norvegicus [2] = assay: Antiinflammatory activity in Wistar albino rat assessed as inhibition of carrageenan-induced paw edema at 50 mg/kg, po administered 30 mins prior to carrageenan challenge measured after 3 hrs by plethysmometer analysis; summary of the method: as §1
Rattus norvegicus [3] = assay: Antiinflammatory activity in Wistar albino rat assessed as inhibition of carrageenan-induced paw edema at 50 mg/kg, po administered 30 mins prior to carrageenan challenge measured after 2 hrs by plethysmometer analysis; summary of the method: as §1
Rattus norvegicus [4] = assay: Antiinflammatory activity in Wistar albino rat assessed as inhibition of carrageenan-induced paw edema at 50 mg/kg, po administered 30 mins prior to carrageenan challenge measured after 1 hr by plethysmometer analysis; summary of the method: as §1
Pseudomonas aeruginosa [5] = assay: Antibacterial activity against Pseudomonas aeruginosa assessed as growth inhibition at 37 degC after overnight incubation by agar well diffusion method
Proteus mirabilis [6] = assay: Antibacterial activity against Proteus mirabilis assessed as growth inhibition at 37 degC after overnight incubation by agar well diffusion method
Escherichia coli [7] = assay: Antibacterial activity against Escherichia coli assessed as growth inhibition at 37 degC after overnight incubation by agar well diffusion method
Klebsiella aerogenes [8] = assay: Antibacterial activity against Klebsiella aerogenes assessed as growth inhibition at 37 degC after overnight incubation by agar well diffusion method
[9] = tested on: Staphylococcus epidermidis; assay: Antibacterial activity against Staphylococcus epidermidis assessed as growth inhibition at 37 degC after overnight incubation by agar well diffusion method
Bacillus subtilis [10] = assay: Antibacterial activity against Bacillus subtilis assessed as growth inhibition at 37 degC after overnight incubation by agar well diffusion method
Staphylococcus aureus [11] = assay: Antibacterial activity against Staphylococcus aureus assessed as growth inhibition at 37 degC after overnight incubation by agar well diffusion method
Pseudomonas aeruginosa [12] = assay: Antibacterial activity against Pseudomonas aeruginosa assessed as diameter of growth inhibition zone at 2 mg/ml at 37 degC after 24 hrs by agar well diffusion method; conditions: for zone of inhibition at 2000 µg/mL: read-out: DIZ
Proteus mirabilis [13] = assay: Antibacterial activity against Proteus mirabilis assessed as diameter of growth inhibition zone at 2 mg/ml at 37 degC after 24 hrs by agar well diffusion method; conditions: for zone of inhibition at 2000 µg/mL: read-out: DIZ
Escherichia coli [14] = assay: Antibacterial activity against Escherichia coli assessed as diameter of growth inhibition zone at 2 mg/ml at 37 degC after 24 hrs by agar well diffusion method; conditions: for zone of inhibition at 2000 µg/mL: read-out: DIZ
Klebsiella aerogenes [15] = assay: Antibacterial activity against Klebsiella aerogenes assessed as diameter of growth inhibition zone at 2 mg/ml at 37 degC after 24 hrs by agar well diffusion method; conditions: for zone of inhibition at 2000 µg/mL: read-out: DIZ
[16] = tested on: Staphylococcus epidermidis; assay: Antibacterial activity against Staphylococcus epidermidis assessed as diameter of growth inhibition zone at 2 mg/ml at 37 degC after 24 hrs by agar well diffusion method; conditions: read-out: DIZ
Bacillus subtilis [17] = assay: Antibacterial activity against Bacillus subtilis assessed as diameter of growth inhibition zone at 2 mg/ml at 37 degC after 24 hrs by agar well diffusion method; conditions: for zone of inhibition at 2000 µg/mL: read-out: DIZ
Staphylococcus aureus [18] = assay: Antibacterial activity against Staphylococcus aureus assessed as diameter of growth inhibition zone at 2 mg/ml at 37 degC after 24 hrs by agar well diffusion method; conditions: read-out: DIZ
Rattus norvegicus [19] = assay: Antiinflammatory activity in Wistar albino rat assessed as inhibition of carrageenan-induced paw edema at 10 mg/kg, po administered 30 mins prior to carrageenan challenge measured after 4 hrs by plethysmometer analysis
Rattus norvegicus [20] = assay: Antiinflammatory activity in Wistar albino rat assessed as inhibition of carrageenan-induced paw edema at 10 mg/kg, po administered 30 mins prior to carrageenan challenge measured after 3 hrs by plethysmometer analysis
Rattus norvegicus [21] = assay: Antiinflammatory activity in Wistar albino rat assessed as inhibition of carrageenan-induced paw edema at 10 mg/kg, po administered 30 mins prior to carrageenan challenge measured after 2 hrs by plethysmometer analysis
Rattus norvegicus [22] = assay: Antiinflammatory activity in Wistar albino rat assessed as inhibition of carrageenan-induced paw edema at 10 mg/kg, po administered 30 mins prior to carrageenan challenge measured after 1 hr by plethysmometer analysis

SMILES | MIC (Pseudomonas aeruginosa [5]) [µg/mL] | MIC (Proteus mirabilis [6]) [µg/mL] | MIC (Escherichia coli [7]) [µg/mL] | MIC (Klebsiella aerogenes [8]) [µg/mL] | MIC [9] [µg/mL] | MIC (Bacillus subtilis [10]) [µg/mL] | MIC (Staphylococcus aureus [11]) [µg/mL] | inhibition in vivo at 50 mg/kg (Rattus norvegicus [1]) [%] | inhibition in vivo at 50 mg/kg (Rattus norvegicus [2]) [%] | inhibition in vivo at 50 mg/kg (Rattus norvegicus [3]) [%] | inhibition in vivo at 50 mg/kg (Rattus norvegicus [4]) [%] | zone of inhibition at 2000 µg/mL (Pseudomonas aeruginosa [12]) [mm] | zone of inhibition at 2000 µg/mL (Proteus mirabilis [13]) [mm] | zone of inhibition at 2000 µg/mL (Escherichia coli [14]) [mm] | zone of inhibition at 2000 µg/mL (Klebsiella aerogenes [15]) [mm] | zone of inhibition at 2000 µg/mL [16] [mm] | zone of inhibition at 2000 µg/mL (Bacillus subtilis [17]) [mm] | zone of inhibition at 2000 µg/mL (Staphylococcus aureus [18]) [mm] | diameter of the inhibition zone (DIZ) (Pseudomonas aeruginosa [12]) | diameter of the inhibition zone (DIZ) (Proteus mirabilis [13]) | other results
O=c1oc2ccccc2cc1-c1csc(N2N=C(c3ccc(Br)cc3)C[C@@]2(O)C(F)(F)F)n1 |  |  |  |  |  |  |  | 25.2 | 35.5 | 70.8 | 76.1 |  |  |  |  |  |  |  |  |  | 
O=c1oc2ccccc2cc1-c1csc(N2N=C(C(F)(F)F)C[C@@]2(O)C(F)(F)F)n1 |  |  |  |  |  |  |  | 37.9 | 64.8 | 79.2 | 83.1 |  |  |  |  |  |  |  |  |  | 
COc1ccc2c(c1)c(CC(=O)O)c(C)n2C(=O)c1ccc(Cl)cc1 [INDOMETHACIN] |  |  |  |  |  |  |  |  |  |  |  |  |  |  |  |  |  |  |  |  | inhibition in vivo at 10 mg/kg (Rattus norvegicus [19]): 86.5%; inhibition in vivo at 10 mg/kg (Rattus norvegicus [20]): 80.9%; inhibition in vivo at 10 mg/kg (Rattus norvegicus [21]): 84.2%; inhibition in vivo at 10 mg/kg (Rattus norvegicus [22]): 94.4%
O=c1oc2ccc(Br)cc2cc1-c1csc(N2N=C(c3ccc(Cl)cc3)C[C@@]2(O)C(F)(F)F)n1 | 128 (≈ 224 µM) | 16 (≈ 28 µM) |  | 8 (≈ 14 µM) | 512 (≈ 897 µM) | 512 (≈ 897 µM) | 128 (≈ 224 µM) |  |  |  |  | 8.1 | 15.1 |  | 13 | 12.5 | 10.3 | 2 |  |  | diameter of the inhibition zone (DIZ) (Escherichia coli [14]): inactive
O=c1oc2ccc(Cl)cc2cc1-c1csc(N2N=C(c3ccc(F)cc3)C[C@@]2(O)C(F)(F)F)n1 |  |  |  |  | 64 (≈ 126 µM) |  | 32 (≈ 62.8 µM) |  |  |  |  |  |  |  |  | 14 |  | 4.93 | inactive | inactive | diameter of the inhibition zone (DIZ) (Escherichia coli [14]): inactive; diameter of the inhibition zone (DIZ) (Klebsiella aerogenes [15]): inactive; diameter of the inhibition zone (DIZ) (Bacillus subtilis [17]): inactive
O=c1oc2ccc(Cl)cc2cc1-c1csc(N2N=C(C(F)(F)F)C[C@@]2(O)C(F)(F)F)n1 |  |  |  |  |  |  |  | 41.1 | 54.5 | 63.3 | 85.9 |  |  |  |  |  |  |  |  |  | 
O=c1oc2ccc(Cl)cc2cc1-c1csc(N2N=C(c3ccc(Cl)cc3)C[C@@]2(O)C(F)(F)F)n1 |  |  |  |  | 512 (≈ 973 µM) |  | 64 (≈ 122 µM) | 31.5 | 42.1 | 62.5 | 73.2 |  |  |  |  | 11.2 |  | 4.13 | inactive | inactive | diameter of the inhibition zone (DIZ) (Escherichia coli [14]): inactive; diameter of the inhibition zone (DIZ) (Klebsiella aerogenes [15]): inactive; diameter of the inhibition zone (DIZ) (Bacillus subtilis [17]): inactive
O=c1oc2ccc(Br)cc2cc1-c1csc(N2N=C(c3ccc(Br)cc3)C[C@@]2(O)C(F)(F)F)n1 |  |  | 256 (≈ 416 µM) | 512 (≈ 832 µM) | 512 (≈ 832 µM) |  | 128 (≈ 208 µM) |  |  |  |  |  |  | 10 | 10.5 | 13.1 |  | 2.03 | inactive | inactive | diameter of the inhibition zone (DIZ) (Bacillus subtilis [17]): inactive
O=c1oc2ccc(Cl)cc2cc1-c1csc(N2N=C(c3ccc(Br)cc3)C[C@@]2(O)C(F)(F)F)n1 |  |  |  |  | 512 (≈ 897 µM) |  | 64 (≈ 112 µM) |  |  |  |  |  |  |  |  | 11.2 |  | 2.07 | inactive | inactive | diameter of the inhibition zone (DIZ) (Escherichia coli [14]): inactive; diameter of the inhibition zone (DIZ) (Klebsiella aerogenes [15]): inactive; diameter of the inhibition zone (DIZ) (Bacillus subtilis [17]): inactive
O=c1oc2ccc(Br)cc2cc1-c1csc(N2N=C(c3ccc(F)cc3)C[C@@]2(O)C(F)(F)F)n1 |  |  | 512 (≈ 924 µM) | 256 (≈ 462 µM) | 64 (≈ 115 µM) | 512 (≈ 924 µM) | 128 (≈ 231 µM) |  |  |  |  |  |  | 11 | 11 | 14 | 12.4 | 1.87 | inactive | inactive | 

Second part, led by results:

MIC (Pseudomonas aeruginosa [5]) [µg/mL] | MIC (Proteus mirabilis [6]) [µg/mL] | MIC (Escherichia coli [7]) [µg/mL] | MIC (Klebsiella aerogenes [8]) [µg/mL] | MIC [9] [µg/mL] | MIC (Bacillus subtilis [10]) [µg/mL] | MIC (Staphylococcus aureus [11]) [µg/mL] | SMILES | inhibition in vivo at 50 mg/kg (Rattus norvegicus [1]) [%] | inhibition in vivo at 50 mg/kg (Rattus norvegicus [2]) [%] | inhibition in vivo at 50 mg/kg (Rattus norvegicus [3]) [%] | inhibition in vivo at 50 mg/kg (Rattus norvegicus [4]) [%] | zone of inhibition at 2000 µg/mL (Pseudomonas aeruginosa [12]) [mm] | zone of inhibition at 2000 µg/mL (Proteus mirabilis [13]) [mm] | zone of inhibition at 2000 µg/mL (Escherichia coli [14]) [mm] | zone of inhibition at 2000 µg/mL (Klebsiella aerogenes [15]) [mm] | zone of inhibition at 2000 µg/mL [16] [mm] | zone of inhibition at 2000 µg/mL (Bacillus subtilis [17]) [mm] | zone of inhibition at 2000 µg/mL (Staphylococcus aureus [18]) [mm] | diameter of the inhibition zone (DIZ) (Pseudomonas aeruginosa [12]) | diameter of the inhibition zone (DIZ) (Proteus mirabilis [13]) | other results
32 (≈ 65.1 µM) | 4 (≈ 8.13 µM) | 2 (≈ 4.07 µM) | 8 (≈ 16.3 µM) | 64 (≈ 130 µM) | 512 (≈ 1040 µM) | 16 (≈ 32.5 µM) | O=c1oc2ccccc2cc1-c1csc(N2N=C(c3ccc(Cl)cc3)C[C@@]2(O)C(F)(F)F)n1 | 55.4 | 48 | 82.5 | 77.5 | 8.1 | 15.2 | 13.1 | 10.1 | 15.1 | 15.7 | 4.5 |  |  | 
128 (≈ 242 µM) | 16 (≈ 30.3 µM) | 128 (≈ 242 µM) | 512 (≈ 969 µM) | 16 (≈ 30.3 µM) | 8 (≈ 15.1 µM) | 64 (≈ 121 µM) | O=c1oc2ccc(Br)cc2cc1-c1csc(N2N=C(C(F)(F)F)C[C@@]2(O)C(F)(F)F)n1 |  |  |  |  | 9.13 | 17.2 | 11.9 | 11 | 20.1 | 25 | 3.13 |  |  | 
2 (≈ 4.41 µM) | 2 (≈ 4.41 µM) | 2 (≈ 4.41 µM) | 2 (≈ 4.41 µM) | 2 (≈ 4.41 µM) | 2 (≈ 4.41 µM) | 2 (≈ 4.41 µM) | C=CC1=C(C(=O)O)N2C(=O)[C@@H](NC(=O)/C(=N\OCC(=O)O)c3csc(N)n3)[C@H]2SC1 [CEFIXIME] |  |  |  |  | 10 | 20 | 14.1 | 15 | 22 | 26 | 3.9 |  |  | 
32 (≈ 67.3 µM) | 4 (≈ 8.41 µM) | 2 (≈ 4.21 µM) | 8 (≈ 16.8 µM) | 64 (≈ 135 µM) | 512 (≈ 1080 µM) | 32 (≈ 67.3 µM) | O=c1oc2ccccc2cc1-c1csc(N2N=C(c3ccc(F)cc3)C[C@@]2(O)C(F)(F)F)n1 | 18 | 22.3 | 56.7 | 74.7 | 7.87 | 17 | 13 | 12.1 | 14 | 12 | 3.96 |  |  | 
